From ChEMBL document CHEMBL1795266, “Synthesis and evaluation of monoamidoxime derivatives: toward new antileishmanial compounds” (Eur J Med Chem, 2011)

How the values were obtained:
Leishmania donovani = assay: Antileishmanial activity against Leishmania donovani MHOM/IN/00/DEVI promastigote after 72 hrs by MTT assay; assay type: functional, organism-based
Method in brief: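 Promastigotes were seeded at 10⁶ parasites/mL in medium containing penicillin and streptomycin, with a range of compound concentrations in duplicate (DMSO under 0.5% v/v final). After MTT addition, plates stood 6 h at 27 °C and were spun at 900 G for 10 min. The pellet was dissolved in DMSO and read at 570 nm. IC50 (50% loss of metabolic activity versus control) came from nonlinear dose-response regression.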

J774.A1 = assay: Cytotoxic activity against mouse J774A1 cells after 72 hrs by MTT assay; assay type: cell-based; details: J774.A1, 72 h
Method in brief: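 J774A.1 macrophages were grown in medium with 10% FCS, 2 mM L-glutamine, penicillin and streptomycin. Cells were seeded at 5 × 10⁴ cells/mL with a concentration range in duplicate (DMSO under 0.5% v/v final) and held 72 h at 37 °C, 6% CO₂. MTT was added at 0.5 mg/mL in RPMI 1640 for 2 h at 37 °C. Formazan was dissolved in DMSO and read at 570 nm. IC50 came from nonlinear regression, as the mean of three independent experiments.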

[1] = Selectivity index, ratio of IC50 for mouse J774A1 cells to IC50 for Leishmania donovani MHOM/IN/OO/DEVI promastigote; assay type: toxicity, cell-based, J774.A1; details: read-out: Ratio IC50

CC1(Cc2ccccc2)CC(S(=O)(=O)c2ccc(Br)cc2)=C(c2ccc(/C(N)=N/O)cc2)O1 (stereo unspecified)
IC50 (Leishmania donovani): 5.21 µM
IC50 (J774.A1): 20.1 µM
selectivity ratio [1]: 3.85

CC1(Cc2ccccc2)CC(S(=O)(=O)c2ccc(/C(N)=N\O)cc2)=C(c2ccc([N+](=O)[O-])cc2)O1 (stereo unspecified)
IC50 (Leishmania donovani): 18.8 µM
IC50 (J774.A1): 18.5 µM
selectivity ratio [1]: 0.98

CC1(Cc2ccccc2)CC(S(=O)(=O)c2ccc(F)cc2)=C(c2ccc(/C(N)=N/O)cc2)O1 (stereo unspecified)
IC50 (Leishmania donovani): 7.15 µM
IC50 (J774.A1): 45.5 µM
selectivity ratio [1]: 6.37

CC1(Cc2ccccc2)CC(S(=O)(=O)c2ccc(C(F)(F)F)cc2)=C(c2ccc(/C(N)=N/O)cc2)O1 (stereo unspecified)
IC50 (Leishmania donovani): 7.89 µM
IC50 (J774.A1): 30.5 µM
selectivity ratio [1]: 3.87

CC1(Cc2ccccc2)CC(S(=O)(=O)c2ccc(/C(N)=N\O)cc2)=C(c2ccc(F)cc2)O1 (stereo unspecified)
IC50 (Leishmania donovani): 30.7 µM
IC50 (J774.A1): 36.2 µM
selectivity ratio [1]: 1.18

CC1(Cc2ccccc2)CC(S(=O)(=O)c2ccc(I)cc2)=C(c2ccc(/C(N)=N/O)cc2)O1 (stereo unspecified)
IC50 (Leishmania donovani): 6.89 µM
IC50 (J774.A1): 11.8 µM
selectivity ratio [1]: 1.72

CC1(Cc2ccccc2)CC(S(=O)(=O)c2ccc(/C(N)=N\O)cc2)=C(c2ccc(I)cc2)O1 (stereo unspecified)
IC50 (Leishmania donovani): 6.63 µM
IC50 (J774.A1): 8.08 µM
selectivity ratio [1]: 1.22

CC1(Cc2ccccc2)CC(S(=O)(=O)c2ccc(/C(N)=N\O)cc2)=C(c2ccc(C(F)(F)F)cc2)O1 (stereo unspecified)
IC50 (Leishmania donovani): 8.46 µM
IC50 (J774.A1): 11.9 µM
selectivity ratio [1]: 1.4

COc1cccc2c1C(=O)c1c(O)c3c(c(O)c1C2=O)C[C@@](O)(C(=O)CO)C[C@@H]3O[C@H]1C[C@H](N)[C@H](O)[C@H](C)O1 [DOXORUBICIN]
IC50 (J774.A1): 0.02 µM

N=C(N)c1ccc(OCCCCCOc2ccc(C(=N)N)cc2)cc1 [PENTAMIDINE]
IC50 (Leishmania donovani): 6.29 µM
IC50 (J774.A1): 1.03 µM
selectivity ratio [1]: 0.16

CC1(Cc2ccccc2)CC(S(=O)(=O)c2ccc(/C(N)=N\O)cc2)=C(c2ccc(Br)cc2)O1 (stereo unspecified)
IC50 (Leishmania donovani): 8.95 µM
IC50 (J774.A1): 9.78 µM
selectivity ratio [1]: 1.09

COc1ccc(S(=O)(=O)C2=C(c3ccc(/C(N)=N/O)cc3)OC(C)(Cc3ccccc3)C2)cc1 (stereo unspecified)
IC50 (Leishmania donovani): 7.49 µM
IC50 (J774.A1): 9.03 µM
selectivity ratio [1]: 1.21

CC1(Cc2ccccc2)CC(S(=O)(=O)c2ccc(Cl)cc2)=C(c2ccc(/C(N)=N/O)cc2)O1 (stereo unspecified)
IC50 (Leishmania donovani): 7.4 µM
IC50 (J774.A1): 27.4 µM
selectivity ratio [1]: 3.71

C[C@@H]1[C@H](O)[C@@H](C)/C=C/C=C/C=C/C=C/C=C/C=C/C=C/[C@H](O[C@@H]2O[C@H](C)[C@@H](O)[C@H](N)[C@@H]2O)C[C@@H]2O[C@](O)(C[C@@H](O)C[C@@H](O)[C@H](O)CC[C@@H](O)C[C@@H](O)CC(=O)O[C@H]1C)C[C@H](O)[C@H]2C(=O)O [AMPHOTERICIN B]
IC50 (Leishmania donovani): 0.77 µM
IC50 (J774.A1): 3.14 µM
selectivity ratio [1]: 4.08

CC1(Cc2ccccc2)CC(S(=O)(=O)c2ccc([N+](=O)[O-])cc2)=C(c2ccc(/C(N)=N/O)cc2)O1 (stereo unspecified)
IC50 (Leishmania donovani): 19.4 µM
IC50 (J774.A1): 50.6 µM
selectivity ratio [1]: 2.61

CC1(Cc2ccccc2)CC(S(=O)(=O)c2ccc(/C(N)=N\O)cc2)=C(c2ccc(Cl)cc2)O1 (stereo unspecified)
IC50 (Leishmania donovani): 9.87 µM
IC50 (J774.A1): 7.05 µM
selectivity ratio [1]: 0.71
